From ChEMBL document CHEMBL1144645, “The discovery of highly selective erbB2 (Her2) inhibitors for the treatment of cancer” (Bioorg Med Chem Lett, 2007)

Key:
[1] = target: T1, Receptor tyrosine-protein kinase erbB-2 (Homo sapiens, UniProt P04626); assay: Inhibition of erbB2 expressed in Sf9 cells
Method in brief: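 GST-tagged erbB2 intracellular domain (residues 675–1255) made in baculovirus/Sf9 and purified; ~15 ng enzyme phosphorylates poly(Glu,Tyr) with 1 mM ATP plus inhibitor over 6 min. Phosphotyrosine detected by HRP-PY-54 antibody and TMB, A450. IC50 is the mean of at least two experiments.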

[2] = target: Epidermal growth factor receptor and ErbB2 (HER1 and HER2) (Homo sapiens) (UniProt P04626+P00533); assay: Selectivity for erbB2 over EGFR; format: protein assay
Method in brief: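 Cell selectivity: IC50 ratio between two NIH3T3 lines run under identical conditions, one carrying human EGFR and one carrying the EGFR-extracellular/erbB2-intracellular chimera. Each line takes 2 h inhibitor, then 15 min human recombinant EGF. Phosphotyrosine measured with HRP-PY-54 and TMB at 450 nm.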

[3] = target: T1, Receptor tyrosine-protein kinase erbB-2; assay: Inhibition of erbB2 in NH3T3 cells; format: cell-based
Method in brief: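 NIH3T3 cells expressing a chimera of EGFR extracellular and erbB2 intracellular domains are plated, exposed to inhibitor for 2 h, then stimulated with human recombinant EGF for 15 min. Receptor phosphotyrosine read with HRP-PY-54 antibody and TMB, A450. IC50 is the mean of at least two experiments.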

T1 sequence (P04626 whole entry, the tested form may be a part): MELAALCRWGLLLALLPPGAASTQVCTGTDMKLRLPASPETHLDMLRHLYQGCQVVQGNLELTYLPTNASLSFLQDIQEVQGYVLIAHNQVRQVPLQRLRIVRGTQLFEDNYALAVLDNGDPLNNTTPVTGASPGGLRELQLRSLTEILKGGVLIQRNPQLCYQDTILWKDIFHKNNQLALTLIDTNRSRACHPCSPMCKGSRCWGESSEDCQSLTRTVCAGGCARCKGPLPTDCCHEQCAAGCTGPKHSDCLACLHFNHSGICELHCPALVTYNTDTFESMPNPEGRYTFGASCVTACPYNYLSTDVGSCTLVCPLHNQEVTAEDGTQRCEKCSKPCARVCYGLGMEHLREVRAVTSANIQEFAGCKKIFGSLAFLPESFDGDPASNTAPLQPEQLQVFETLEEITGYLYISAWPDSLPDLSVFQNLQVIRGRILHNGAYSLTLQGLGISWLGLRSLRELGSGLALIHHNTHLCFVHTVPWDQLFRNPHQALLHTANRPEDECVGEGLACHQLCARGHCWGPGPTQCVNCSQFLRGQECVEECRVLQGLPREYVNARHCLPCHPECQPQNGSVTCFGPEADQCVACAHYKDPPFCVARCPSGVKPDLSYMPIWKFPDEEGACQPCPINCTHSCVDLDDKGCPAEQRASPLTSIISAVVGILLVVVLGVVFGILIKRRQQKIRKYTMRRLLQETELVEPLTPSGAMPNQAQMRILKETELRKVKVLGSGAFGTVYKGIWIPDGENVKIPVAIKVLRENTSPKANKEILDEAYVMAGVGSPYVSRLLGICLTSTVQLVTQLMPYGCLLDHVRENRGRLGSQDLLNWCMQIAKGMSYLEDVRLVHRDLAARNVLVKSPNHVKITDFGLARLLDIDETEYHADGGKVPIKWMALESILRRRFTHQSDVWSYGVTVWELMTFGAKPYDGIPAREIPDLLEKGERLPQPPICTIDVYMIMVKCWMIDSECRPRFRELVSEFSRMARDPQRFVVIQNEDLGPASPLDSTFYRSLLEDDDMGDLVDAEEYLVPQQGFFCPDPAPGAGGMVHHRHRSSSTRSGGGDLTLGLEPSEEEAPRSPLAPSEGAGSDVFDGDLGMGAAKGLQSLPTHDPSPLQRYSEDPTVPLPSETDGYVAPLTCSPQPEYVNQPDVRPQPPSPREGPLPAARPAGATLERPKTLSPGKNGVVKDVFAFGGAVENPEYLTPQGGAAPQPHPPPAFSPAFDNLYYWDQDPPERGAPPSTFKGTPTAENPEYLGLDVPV

IC50 [1]	Selectivity ratio [2]	IC50 [3]	Structure (SMILES)
> 10000 nM			COCC(=O)NCC#Cc1ccc2ncnc(Nc3ccc(OC4CCN(C(=O)COC)CC4)c(C)c3)c2c1
230 nM	6.5	840 nM	COCCOc1cc2ncnc(Nc3ccc(OC4CCN(C(=O)Nc5c(F)cccc5F)CC4)c(C)c3)c2cc1OCCOC
21 nM	68	20 nM	Cc1cc(Nc2ncnc3cnc(N(C)C)cc23)ccc1OC1CCN(C(=O)Nc2c(F)cccc2F)CC1
30 nM	230	13 nM	CNc1cc2c(Nc3ccc(Oc4ccc(C(=O)NCC(C)(C)C)cc4)c(C)c3)ncnc2cn1
44 nM	> 350	29 nM	COCCOc1ccc2ncnc(Nc3ccc(OC4CCN(C(=O)C5CCCC5)CC4)c(C)c3)c2c1
> 10000 nM			COCC(=O)NCC#Cc1ccc2ncnc(Nc3ccc(Oc4cccc(C(=O)N(C)C)c4)c(C)c3)c2c1
18 nM	250	30 nM	COCC(=O)NCC#Cc1ccc2ncnc(Nc3ccc(Oc4cccc(C(=O)NC(C)(C)C)c4)c(C)c3)c2c1
140 nM			COCC(=O)NCC#Cc1ccc2ncnc(Nc3ccc(Oc4cccc(C(=O)Nc5ccccc5)c4)c(C)c3)c2c1
7 nM	210	16 nM	Cc1cc(Nc2ncnc3cnc(N4CCOCC4)cc23)ccc1OC1CCN(C(=O)Nc2c(F)cccc2F)CC1
77 nM	1	310 nM	COc1cc2ncnc(Nc3ccc(Oc4ccc(C(=O)NCC(C)(C)C)cc4)c(C)c3)c2cc1OC
> 10000 nM			COCC(=O)NCC#Cc1ccc2ncnc(Nc3ccc(OC4CCN(C(C)=O)CC4)c(C)c3)c2c1
55 nM	32	55 nM	Cc1cc(Nc2ncnc3ccc(OCCCN4CCOCC4)cc23)ccc1OC1CCN(C(=O)Nc2c(F)cccc2F)CC1
75 nM	> 290	34 nM	Cc1cc(Nc2ncnc3ccc(OCCCN4CCOCC4)cc23)ccc1OC1CCN(C(=O)CC(C)(C)C)CC1
> 10000 nM			COCC(=O)NCC#Cc1ccc2ncnc(Nc3ccc(Oc4ccc(C(=O)NC(C)(C)C)cc4)c(C)c3)c2c1
46 nM	11	250 nM	COc1ccc2ncnc(Nc3ccc(OC4CCN(C(=O)Nc5c(F)cccc5F)CC4)c(C)c3)c2c1
25 nM	25	180 nM	CNc1cc2c(Nc3ccc(OC4CCN(C(=O)Nc5c(F)cccc5F)CC4)c(C)c3)ncnc2cn1
> 10000 nM			CNC(=O)c1cccc(Oc2ccc(Nc3ncnc4ccc(C#CCNC(=O)COC)cc34)cc2C)c1
77 nM	> 19	530 nM	COCCOc1cc2ncnc(Nc3ccc(OC4CCN(C(=O)C5CCCC5)CC4)c(C)c3)c2cc1OCCOC
23 nM	> 1000	< 10 nM	Cc1cc(Nc2ncnc3cnc(N4CCOCC4)cc23)ccc1OC1CCN(C(=O)CC(C)(C)C)CC1
> 10000 nM			COCC(=O)NCC#Cc1ccc2ncnc(Nc3ccc(OC4CCNCC4)c(C)c3)c2c1
> 10000 nM			COCC(=O)NCC#Cc1ccc2ncnc(Nc3ccc(Oc4ccc(C(=O)N(C)C)cc4)c(C)c3)c2c1
120 nM	> 500	19 nM	COCCOc1ccc2ncnc(Nc3ccc(OC4CCN(C(=O)CC(C)(C)C)CC4)c(C)c3)c2c1
550 nM		2900 nM	COCC(=O)NCC#Cc1ccc2ncnc(Nc3ccc(OC4CCN(C(=O)C5CCCO5)CC4)c(C)c3)c2c1 (stereo unspecified)
> 10000 nM			CNC(=O)c1ccc(Oc2ccc(Nc3ncnc4ccc(C#CCNC(=O)COC)cc34)cc2C)cc1
> 10000 nM			COCC(=O)NCC#Cc1ccc2ncnc(Nc3ccc(OC4CCN(C)CC4)c(C)c3)c2c1
96 nM			COc1ccc2ncnc(Nc3ccc(OC4CCN(C(=O)CC(C)(C)C)CC4)c(C)c3)c2c1
> 10000 nM			COCC(=O)NCC#Cc1ccc2ncnc(Nc3ccc(Oc4ccc(C(=O)Nc5ccccc5)cc4)c(C)c3)c2c1
